According to ChEMBL document CHEMBL1123321, “Synthesis and evaluation of 2-substituted 1-methyl-1-(4-tolylsulfonyl)hydrazines as antineoplastic agents” (1986):

Tests used:
Assay type in all cases: functional
[1] = tested on: Mus musculus; assay: Compound was evaluated for antineoplastic activity against mice bearing L1210 leukemia. Optimum effective daily dose administered once daily for 6 consecutive days
How it was run: (§1)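 L1210 leukemia was carried and implanted ip in mice as in earlier work. Starting 24 h after implantation, drug was given ip once daily for 6 days across a range of doses, as a Tween 80/saline suspension. Survival was scored as %T/C, the mean survival of treated over control ×100.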

[2] = species: Mus musculus; assay: Compound was evaluated for antineoplastic activity against mice bearing L1210 leukemia.; how it was run: as §1
[3] = tested on: Mus musculus; assay: Compound was evaluated for antineoplastic activity against mice bearing […], Optimum effective daily dose administered once daily for 6 consecutive days
How it was run: (§2)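 B16 melanoma tissue was dispersed in serum-free Fischer's medium (1 g per 5 mL), and 0.2 mL was implanted ip per mouse. Starting 24 h after implantation, drug was given ip once daily for 6 days across a range of doses, as a suspension in 20% aq. Tween 80 and isotonic saline. Groups were five mice; vehicle controls were included. %T/C was mean survival time of treated over control ×100.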

[4] = species: Mus musculus; assay: Compound was evaluated for antineoplastic activity against mice bearing L1210 leukemia. Average change in body weight from onset to termination of therapy..
How it was run: (§3)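 In L1210-bearing mice, dosing was ip once daily for 6 days, beginning 24 h after implantation, with groups of five. The vehicle was a Tween 80/saline suspension. Body weight was recorded, and the read-out was the mean % change in body weight from the start to the end of therapy.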

[5] = species: Mus musculus; assay: Compound was evaluated for antineoplastic activity against mice bearing B6 melanoma.; how it was run: as §2
[6] = species: Mus musculus; assay: Compound was evaluated for antineoplastic activity against mice bearing B16 melanoma; how it was run: as §2
[7] = tested on: Mus musculus; assay: Compound was evaluated for antineoplastic activity against mice bearing B16 melanoma, optimum effective daily dose administered once daily for 6 consecutive days; how it was run: as §2
[8] = species: Mus musculus; assay: Compound was evaluated for antineoplastic activity against mice bearing L1210 leukemia. Average change in body weight from onset to termination of therapy; how it was run: as §3
[9] = tested on: Mus musculus; assay: Compound was evaluated for antineoplastic activity against mice bearing L1210 leukemia, optimum effective daily dose administered once daily for 6 consecutive days; how it was run: as §1
[10] = species: Mus musculus; assay: Compound was evaluated for antineoplastic activity against mice bearing B16 melanoma.; how it was run: as §2

Structure (SMILES)	OD [1] [mg/kg]	T/C [2] [%]	OD [3] [mg/kg]	Average change in body weight [4] [%]	Average change in body weight [5] [%]	T/C [5] [%]	Average change in body weight [6] [%]	OD [7] [mg/kg]	Average change in body weight [8] [%]	OD [9] [mg/kg]	Max T/C [6] [%]	Average change in body weight [10] [%]
Cc1ccc(S(=O)(=O)N(C)NSc2ccccc2[N+](=O)[O-])cc1	50	151	100	15.5	-2	99						
Cc1ccc(S(=O)(=O)N(C)NP(=O)(Oc2ccccc2)Oc2ccccc2)cc1	150	99	100	20.9	7.4	91						
Cc1ccc(S(=O)(=O)N(C)NC(=O)c2ccccc2)cc1	50	167	150	7.5	6.8	96						
CCS(=O)(=O)NN(C)S(=O)(=O)c1ccc(C)cc1							-1.1	50				
Cc1ccc(S(=O)(=O)N(C)NC(=O)c2ccc([N+](=O)[O-])cc2)cc1	100	133	50	-6.3	3.9	97						
Cc1ccc(S(=O)(=O)N(C)NS(C)(=O)=O)cc1							-1.9	10	-7.9	30		
Cc1ccc(S(=O)(=O)N(C)NC(=O)/C=C/c2ccccc2)cc1	50	94	150	14.8	1.8	94						
Cc1ccc(S(=O)(=O)N(C)NS(=O)(=O)Cc2ccccc2)cc1							-2.4	50	10.8	50	172	
Cc1ccc(S(=O)(=O)N(C)NP(=O)(c2ccccc2)c2ccccc2)cc1	50	100	150	5.8	0.7	112						
Cc1ccc(S(=O)(=O)NN(C)S(=O)(=O)c2ccc(C)cc2)cc1								150	3.7	50		-2.7
